M5 antag – antagonists of human muscarinic M5 receptor (CHRM5) | P08912 | CHO-hM5 cells, Fluo-8 calcium fluorescence, ACh EC80 | inhibition, % at 3 µM | 360,000 tested, 0.59% active;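 active means inhibition above a per-plate cutoff, the mean of that plate's test compounds plus 3 SD, cut at about 27% in these data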
Target sequence (P08912 whole entry, looked up): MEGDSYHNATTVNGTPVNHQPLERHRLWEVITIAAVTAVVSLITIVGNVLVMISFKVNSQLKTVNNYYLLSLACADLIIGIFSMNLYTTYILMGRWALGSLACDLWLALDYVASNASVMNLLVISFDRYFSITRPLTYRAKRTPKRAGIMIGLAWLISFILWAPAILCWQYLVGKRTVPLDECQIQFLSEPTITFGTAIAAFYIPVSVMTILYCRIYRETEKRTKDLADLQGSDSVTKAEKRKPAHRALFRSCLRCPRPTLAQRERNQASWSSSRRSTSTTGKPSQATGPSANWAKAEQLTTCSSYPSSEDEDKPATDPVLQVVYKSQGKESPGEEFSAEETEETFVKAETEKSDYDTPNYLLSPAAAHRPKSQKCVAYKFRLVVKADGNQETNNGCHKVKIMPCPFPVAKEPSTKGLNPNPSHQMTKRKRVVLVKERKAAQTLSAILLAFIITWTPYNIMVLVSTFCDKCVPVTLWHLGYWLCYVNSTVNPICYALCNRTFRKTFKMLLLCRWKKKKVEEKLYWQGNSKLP
CHO-K1 Ca antag – nonselective inhibitor or artifact in parental CHO-K1 cells; ATP-induced calcium, Fluo-8 fluorescence; inhibition, % at 3 µM; AID 602250; 360,000 tested, 0.6% active;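 active means inhibition above a per-plate cutoff, the plate's mean sample inhibition plus 3 SD, cut at about 24% in these data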
CHO-K1 Ca PAM – counter-screen for M1 PAMs: effect in parental CHO-K1 cells. ATP EC20, Fluo-8 calcium fluorescence; 0% at ATP EC20, 100% at ATP max. activation, % at 3 µM. 360,000 tested, 0.02% active;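 active means activation above the run cutoff, the mean activation of all test compounds plus 3 SD, cut at about 40% in these data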;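 further: peak over basal fluorescence ratio in a 140 s read after ATP addition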
M5 ag – agonists of human muscarinic M5 receptor (CHRM5) | P08912 | CHO-K1 hM5 cells, Fluo-8 calcium fluorescence; 0% DMSO wells, 100% maximal acetylcholine response | activation, % at 3 µM | 360,000 tested, 0.19% active | AID 624037;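 active means activation above the run's mean over test compounds plus 3 SD, cut at about 23% in these data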;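 further: signal is peak over basal fluorescence ratio across the kinetic read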
M1 ag parental – M1 agonist counterscreen hit in parental CHO-K1 cells; Fluo-8 calcium fluorescence; scaled to maximal ATP response, vehicle zero; activation, % at 3 µM; 360,000 tested, 0.48% active; in the data active means activation above about 15%;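 further: untransfected CHO-K1 host cells lacking M1 receptor as counterscreen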
M5 PAM – potentiates acetylcholine response at human M5 receptor; P08912; CHO-K1 hM5, Fluo-8 calcium, ACh EC20 PAM; 0% = ACh EC20, 100% = ACh EC100; activation, % at 3 µM; 360,000 tested, 0.3% active;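 active means activation above the run cutoff, the mean activation of all test compounds plus 3 SD, cut at about 18% in these data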
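system = human M5 receptor in CHO-K1 cells | reagent = EC20 acetylcholine as agonist stimulus | compound dosing = single-point, 3 µM nominal | incubation = Fluo-8 loading 80 min at 37 °C plus 30 min room temperature | detection = Fluo-8 calcium dye fluorescence, kinetic read | benchmarks = low control EC20 acetylcholine (0%), high control EC100 acetylcholine (100%)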
Numbers stand for hits; . = inactive. Compounds with a hit are over-represented: about 1.7% of the library has one in this group of screens.

SMILES | M5 antag | CHO-K1 Ca antag | CHO-K1 Ca PAM | M5 ag | M1 ag parental | M5 PAM
COc1ccc(CCN(C)c2ccc(S(=O)(=O)N3CCCC3)cc2[N+](=O)[O-])cc1OC | . | . | . | . | . | .
Cc1ccnc(SC2CC(=O)N(c3ccc(Br)cc3)C2=O)n1 (stereo unspecified) | . | . | . | . | . | .
S=c1[nH]nc(-c2ccncc2)n1/N=C/C=C/c1ccccc1 | . | . | . | . | . | .
Cc1cccc(C)c1NC(=O)CN(C)C(C)C(=O)Nc1ccccc1-c1ccccc1 (stereo unspecified) | . | . | . | . | . | .
COc1ccccc1C(CNC(=O)C(C)(C)Oc1ccc(Cl)cc1)N1CCCC1 (stereo unspecified) | 72 | . | . | . | . | .
O=C(NCc1ccco1)c1ccc(CN2CCOCC2)cc1 | . | 24 | . | . | . | 19
Cc1oc(-c2cccc(Cl)c2)nc1CN1CCC(C(=O)NCc2cccnc2)CC1 | . | . | . | . | . | .
C/C(=N\OCC(=O)N/N=C/c1ccc(C)cc1O)c1cccs1 | . | . | . | . | . | 33.0
CCC(c1nnnn1Cc1cccs1)N1CCN(c2nc3ccccc3s2)CC1 (stereo unspecified) | . | 48 | . | . | . | .
Cc1cc(/C=C\c2ccc3cc(N(C)C)ccc3[n+]2C)c(C)n1-c1ccccc1 | 40.1 | 34.7 | . | . | 20.4 | .
O=C(CCNS(=O)(=O)c1ccc(F)cc1)N1CCN(c2ncccn2)CC1 | . | . | . | . | . | .
CCn1c(NCc2ccccn2)nc2ccccc21 | . | 24 | . | . | . | .
Cn1cc(Cl)c(C(=O)Nc2nccs2)n1 | . | . | . | . | . | .
CC1(C)CC(=O)c2c(O)cc(OCC(=O)Nc3ccc(S(N)(=O)=O)cc3)cc2O1 | . | . | . | . | . | .
O=C(c1ccc(Cl)c(Cl)c1)N1CCOCC1 | . | . | . | . | . | .
O=C(NCc1cccnc1)c1cccc(S(=O)(=O)N2CCOCC2)c1 | . | . | . | . | . | 31
COc1ccc(CN(C)c2ccc(S(=O)(=O)N3CCN(C)CC3)cc2[N+](=O)[O-])cc1OC | . | 31 | . | . | 16 | .
COc1ccccc1-c1oc2ccccc2c1C#CC1(N)CCCCC1 | . | . | . | . | . | .
CCC1CCCCN1CCCNC(=O)c1ccc2c(c1)N(Cc1c(F)cccc1Cl)C(=O)CS2 (stereo unspecified) | 75.5 | . | . | . | . | .
O=C(CN1CCCCC1)N1c2ccccc2CCc2ccccc21 | 49 | . | . | . | . | .
O=C(NC(c1ccc(-c2ccccc2)cc1)c1cnccn1)C1CCN(CCN2C(=O)c3ccccc3C2=O)CC1 (stereo unspecified) | . | 30 | . | . | . | .
Cc1nn(-c2ccccc2)c(Cl)c1/C=N/O | . | . | . | . | . | .
COc1ccc(CNC(=O)C(c2ccco2)N(C(=O)CNS(=O)(=O)c2ccccc2)c2ccccc2C)cc1 (stereo unspecified) | . | . | . | . | 54 | .
COc1cc(NC(=O)COc2cc(O)c3c(c2)OC(C)(C)CC3=O)cc(OC)c1OC | 43 | 37 | . | . | 18 | .
Cc1ccc(Nc2nc(N)nc(N)c2N=O)cc1C | . | . | . | . | . | .
SMILES | M5 antag | CHO-K1 Ca antag | CHO-K1 Ca PAM | M5 ag | M1 ag parental | M5 PAM
CN(C)c1ccc(CN2CCC(C(=O)NC(c3ccc(F)cc3)c3ccc4ccccc4n3)CC2)cc1 (stereo unspecified) | 35.8 | . | . | . | . | .
O=C(Nc1ccccn1)c1ccc(CN(c2ccccc2)S(=O)(=O)c2ccccc2)cc1 | . | . | . | . | . | .
COc1ccc(NC(=O)CCCSc2ccccc2)cc1 | . | . | . | . | . | .
CCN1CCN(c2ccc(NC(=O)COc3ccccc3Cl)cc2)CC1 | . | . | . | . | . | .
CCCCN1C(=O)C(CC(=O)NC2CCCCC2)CC(C(=O)N(CC)CC)=C1C (stereo unspecified) | . | . | . | . | . | .
Cc1cccc(N2C(=O)CC(N3CCN(Cc4ccc5c(c4)OCO5)CC3)C2=O)c1 (stereo unspecified) | . | . | . | . | . | 18
O=C(Nc1cccc(-c2cnc3ccccc3n2)c1)c1ccccc1 | . | . | . | . | . | .
COC1=NC(=C(c2ccccc2)c2ccccc2)OC1=O | . | . | . | . | . | .
O=C(c1ccccc1)c1nn(-c2ccc(Cl)cc2)c(=O)cc1C(F)(F)F | . | . | . | . | 19.1 | .
COc1cccc(CN2CCNC(=O)C2CC(=O)N(C)CC2CCOCC2)c1OC (stereo unspecified) | . | . | . | . | . | .
COc1ccc(C2CC(c3ccccc3)=NN2c2ccc(C(N)=O)cc2)cc1 (stereo unspecified) | 30.0 | . | . | . | . | .
O=C(N/N=C/c1ccc(Cl)cc1Cl)c1ccncc1 | . | . | . | . | . | .
O=C(O)CC(NS(=O)(=O)Cc1ccccc1)c1cccc([N+](=O)[O-])c1 (stereo unspecified) | . | . | . | . | . | .
CCNC(=O)Nc1cc(S(=O)(=O)Nc2ccc(OC)cc2)ccc1N1CCOCC1 | . | 28 | . | . | . | .
CCOC(=O)c1[nH]c2ccc(OC)cc2c1C | 31.8 | . | . | . | . | .
CCCCOC(=O)CSCC(=O)Nc1cc(C)on1 | . | . | . | . | . | .
Cc1csc2ncc(C(=O)NC(C)c3ccccc3)c(=O)n12 (stereo unspecified) | . | . | . | . | 16 | .
Cn1c(NCCCN2CCOCC2)nc2c1c(=O)n(Cc1ccc(Cl)cc1Cl)c(=O)n2C | . | . | . | . | . | .
Cc1ccc(S(=O)(=O)N/N=C/C(C)(C)CO)cc1 | . | . | . | . | . | .
COc1cc(C=O)ccc1OCC(=O)N1CCCC1 | . | . | . | . | . | 20
C/C(CC(C)C)=N\NC(=O)Nc1ccccc1 | . | . | . | . | . | .
C/C(=N\N1C(=O)CSC1=S)c1ccc(Br)cc1 | . | . | . | . | 18.9 | .
O=C1c2[nH]nc(-c3ccccc3O)c2C(c2cccc(Cl)c2)N1Cc1ccco1 (stereo unspecified) | . | 23.8 | . | . | . | .
O=Cc1ccc(-c2ccccc2C(=O)O)o1 | . | 29 | . | . | . | .
COc1ccc(S(=O)(=O)N2CCC(C(=O)N3CCOCC3)CC2)cc1Cl | . | . | . | . | . | .

High-throughput results as filed in PubChem BioAssay.
